Assay results as given in ChEMBL document CHEMBL1147862, “Studies on synthesis and pharmacological activities of 3,6-disubstituted-1,2,4-triazolo[3,4-b]-1,3,4-thiadiazoles and their dihydro analogues” (2007).

Key:
Format in all cases: functional
Escherichia coli [1] = experiment: Antibacterial activity against Escherichia coli at 20 ug/ml by agar plate diffusion technique; details: read-out: IZ
Pseudomonas aeruginosa [2] = experiment: Antibacterial activity against Pseudomonas aeruginosa at 20 ug/ml by agar plate diffusion technique; details: read-out: IZ
Mus musculus [3] = experiment: Analgesic activity in Swiss mouse assessed as increase in reaction time at 20 mg/kg, po after 60 mins by Eddy's hot plate technique
Outline: (§1)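 Swiss mice of either sex, 25–35 g, placed one at a time on a hot plate held at 55 °C. End point is paw licking or jumping, whichever comes first, with a 15 s cut-off to avoid paw injury. Reaction time is recorded and reported as percent increase in reaction time.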

Pseudomonas aeruginosa [4] = experiment: Antibacterial activity against Pseudomonas aeruginosa at 10 ug/ml by agar plate diffusion technique; details: read-out: IZ
Staphylococcus aureus [5] = experiment: Antibacterial activity against Staphylococcus aureus at 30 ug/ml by agar plate diffusion technique; details: read-out: IZ
Rattus norvegicus [6] = experiment: Antiinflammatory activity in Wistar Albino rat assessed as inhibition of carrageenan-induced paw oedema at 20 mg/kg after 1 hr relative to control
Outline: (§2)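 Wistar albino rats, 150–200 g, six per group, dosed orally with a 20 mg/kg suspension; control gets 0.1 ml 1% gum acacia. After 30 min, 0.1 ml 1% carrageenan in saline is injected subplantar into the right hind paw. Paw volume is read by plethysmograph at 0–4 h. Inhibition = 100(1 − Vtest/Vcontrol) on mean volume increase.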

Rattus norvegicus [7] = experiment: Antiinflammatory activity in Wistar Albino rat assessed as inhibition of carrageenan-induced paw oedema at 20 mg/kg after 2 hrs relative to control; outline: as §2
Aspergillus niger [8] = experiment: Antifungal activity against Aspergillus niger at 20 ug/ml by paper disc method; details: read-out: IZ
Escherichia coli [9] = experiment: Antibacterial activity against Escherichia coli at 10 ug/ml by agar plate diffusion technique; details: read-out: IZ
Rattus norvegicus [10] = experiment: Antiinflammatory activity in Wistar Albino rat assessed as inhibition of carrageenan-induced paw oedema at 20 mg/kg after 4 hrs relative to control; outline: as §2
Staphylococcus aureus [11] = experiment: Antibacterial activity against Staphylococcus aureus at 10 ug/ml by agar plate diffusion technique; details: read-out: IZ
Rattus norvegicus [12] = experiment: Antiinflammatory activity in Wistar Albino rat assessed as inhibition of carrageenan-induced paw oedema at 20 mg/kg after 3 hrs relative to control; outline: as §2
Mus musculus [13] = experiment: Analgesic activity in Swiss mouse assessed as increase in reaction time at 20 mg/kg, po after 90 mins by Eddy's hot plate technique; outline: as §1
Bacillus subtilis [14] = experiment: Antibacterial activity against Bacillus subtilis at 10 ug/ml by agar plate diffusion technique; details: read-out: IZ
Candida albicans [15] = experiment: Antifungal activity against Candida albicans at 30 ug/ml by paper disc method; details: read-out: IZ
Aspergillus niger [16] = experiment: Antifungal activity against Aspergillus niger at 30 ug/ml by paper disc method; details: read-out: IZ
Aspergillus niger [17] = experiment: Antifungal activity against Aspergillus niger at 10 ug/ml by paper disc method; details: read-out: IZ
Mus musculus [18] = experiment: Analgesic activity in Swiss mouse assessed as increase in reaction time at 20 mg/kg, po after 30 mins by Eddy's hot plate technique; outline: as §1
Candida albicans [19] = experiment: Antifungal activity against Candida albicans at 10 ug/ml by paper disc method; details: read-out: IZ
Bacillus subtilis [20] = experiment: Antibacterial activity against Bacillus subtilis at 30 ug/ml by agar plate diffusion technique; details: read-out: IZ
Bacillus subtilis [21] = experiment: Antibacterial activity against Bacillus subtilis at 20 ug/ml by agar plate diffusion technique; details: read-out: IZ
Staphylococcus aureus [22] = experiment: Antibacterial activity against Staphylococcus aureus at 20 ug/ml by agar plate diffusion technique; details: read-out: IZ
Escherichia coli [23] = experiment: Antibacterial activity against Escherichia coli at 30 ug/ml by agar plate diffusion technique; details: read-out: IZ
Pseudomonas aeruginosa [24] = experiment: Antibacterial activity against Pseudomonas aeruginosa at 30 ug/ml by agar plate diffusion technique; details: read-out: IZ
Candida albicans [25] = experiment: Antifungal activity against Candida albicans at 20 ug/ml by paper disc method; details: read-out: IZ

Structure (SMILES) | zone of inhibition at 20 µg/mL (Escherichia coli [1]) | zone of inhibition at 20 µg/mL (Pseudomonas aeruginosa [2]) | Activity (Mus musculus [3]) | zone of inhibition at 10 µg/mL (Pseudomonas aeruginosa [4]) | zone of inhibition at 30 µg/mL (Staphylococcus aureus [5]) | inhibition in vivo at 20 mg/kg (Rattus norvegicus [6]) | inhibition in vivo at 20 mg/kg (Rattus norvegicus [7]) | zone of inhibition at 20 µg/mL (Aspergillus niger [8]) | zone of inhibition at 10 µg/mL (Escherichia coli [9]) | inhibition in vivo at 20 mg/kg (Rattus norvegicus [10]) | zone of inhibition at 10 µg/mL (Staphylococcus aureus [11]) | inhibition in vivo at 20 mg/kg (Rattus norvegicus [12]) | Activity (Mus musculus [13]) | zone of inhibition at 10 µg/mL (Bacillus subtilis [14]) | zone of inhibition at 30 µg/mL (Candida albicans [15]) | zone of inhibition at 30 µg/mL (Aspergillus niger [16]) | zone of inhibition at 10 µg/mL (Aspergillus niger [17]) | Activity (Mus musculus [18]) | zone of inhibition at 10 µg/mL (Candida albicans [19]) | zone of inhibition at 30 µg/mL (Bacillus subtilis [20]) | further results
Cc1occc1-c1nnc2n1NC(c1ccc([N+](=O)[O-])o1)S2 (stereo not given) | 11 mm | 11.8 mm | 15.68% | 6.12 mm | 17.5 mm | 15.6% | 18.1% | 10.4 mm | 5.78 mm | 24.9% | 6.11 mm | 22.8% | 26.85% | 6.25 mm | 15.8 mm | 15.3 mm | 5.48 mm | 5.34% | 5.89 mm | 17.2 mm | zone of inhibition at 20 µg/mL (Bacillus subtilis [21]): 11.5 mm; zone of inhibition at 20 µg/mL (Staphylococcus aureus [22]): 11.5 mm; zone of inhibition at 30 µg/mL (Escherichia coli [23]): 16.9 mm; zone of inhibition at 30 µg/mL (Pseudomonas aeruginosa [24]): 17.1 mm; zone of inhibition at 20 µg/mL (Candida albicans [25]): 11.1 mm
COc1ccc(Cc2nnc3n2NC(c2ccc[nH]2)S3)cc1OC (stereo not given) | 7.18 mm | 11.7 mm | 12.65% | 7.33 mm | 10.6 mm | 13.2% | 15.9% | 9.12 mm | 4.48 mm | 21.5% | 4.02 mm | 17.7% | 21.06% | 4.32 mm | 13.1 mm | 12.2 mm | 4.68 mm | 7.6% | 4.7 mm | 12 mm | zone of inhibition at 20 µg/mL (Bacillus subtilis [21]): 8.32 mm; zone of inhibition at 20 µg/mL (Staphylococcus aureus [22]): 7.64 mm; zone of inhibition at 30 µg/mL (Escherichia coli [23]): 14.2 mm; zone of inhibition at 30 µg/mL (Pseudomonas aeruginosa [24]): 13.3 mm; zone of inhibition at 20 µg/mL (Candida albicans [25]): 8.12 mm
Cc1occc1-c1nnc2n1NC(c1ccc[nH]1)S2 (stereo not given) | 8.42 mm | 12.3 mm | 17.45% | 6.67 mm | 12.3 mm | 13.7% | 18.2% | 9.42 mm | 5.11 mm | 22.7% | 4.6 mm | 20.3% | 23% | 5.33 mm | 14.8 mm | 13.2 mm | 5.1 mm | 7.14% | 5.24 mm | 16.3 mm | zone of inhibition at 20 µg/mL (Bacillus subtilis [21]): 10.7 mm; zone of inhibition at 20 µg/mL (Staphylococcus aureus [22]): 8.12 mm; zone of inhibition at 30 µg/mL (Escherichia coli [23]): 15.7 mm; zone of inhibition at 30 µg/mL (Pseudomonas aeruginosa [24]): 14.7 mm; zone of inhibition at 20 µg/mL (Candida albicans [25]): 9.16 mm
COc1ccc(Cl)c(-c2nnc3n2NC(c2cccn2C)S3)c1 (stereo not given) | 6.9 mm | 7.1 mm | 6.2% | 3.9 mm | 11 mm | 14.1% | 16.8% | 7.65 mm | 3.82 mm | 20.7% | 3.82 mm | 18.5% | 19.67% | 3.6 mm | 12.6 mm | 12.9 mm | 4.71 mm | 4.38% | 4.3 mm | 9.33 mm | zone of inhibition at 20 µg/mL (Bacillus subtilis [21]): 6.82 mm; zone of inhibition at 20 µg/mL (Staphylococcus aureus [22]): 6.1 mm; zone of inhibition at 30 µg/mL (Escherichia coli [23]): 10.1 mm; zone of inhibition at 30 µg/mL (Pseudomonas aeruginosa [24]): 11.9 mm; zone of inhibition at 20 µg/mL (Candida albicans [25]): 7.4 mm
COc1ccc(Cl)c(-c2nnc3n2NC(c2ccc[nH]2)S3)c1 (stereo not given) | 7.9 mm | 4.33 mm | 14.48% | 1.33 mm | 8.33 mm | 12.8% | 15.2% | 9.17 mm | 4.71 mm | 20.6% | 1.33 mm | 18.4% | 21.1% | 1.67 mm | 13.4 mm | 12.3 mm | 4.89 mm | 4.86% | 4.61 mm | 8.33 mm | zone of inhibition at 20 µg/mL (Bacillus subtilis [21]): 4 mm; zone of inhibition at 20 µg/mL (Staphylococcus aureus [22]): 4.33 mm; zone of inhibition at 30 µg/mL (Escherichia coli [23]): 14.3 mm; zone of inhibition at 30 µg/mL (Pseudomonas aeruginosa [24]): 8 mm; zone of inhibition at 20 µg/mL (Candida albicans [25]): 8.82 mm
